Reference: article PMC9632315 (The Oncologist, 2022)
“And” between values parts separate entries of the source, which are not always exact repeats. Equal values may be shown once.

What was measured:
[1] = stated without reference; cited from earlier work
advanced melanoma = settings: patients with advanced melanoma; median follow-up of 12.4 months; cited from earlier work
IDO1 = settings: patients with advanced solid tumors; cited from earlier work
[2] = Epacadostat plasma pharmacokinetics, noncompartmental analysis; format: in vivo, human; settings: steady state cycle 1/day 8; for AUC / half-life / Tmax: human, plasma, oral; for AUC: AUC0-τ; for half-life: t ½; for Tmax: t max, median (range)
Summary of the method: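 Test compound 100 mg oral bid (B, C); pembrolizumab 200 mg IV q3w. A: oxaliplatin 85, leucovorin 400, 5-FU 400 mg/m2 bolus then 1200 mg/m2 per day over 46 h; days 1, 15, 28-day cycles. B: nab-paclitaxel 125, gemcitabine 1000 mg/m2; days 1, 8, 15, 28-day cycles. C: paclitaxel 200 mg/m2, carboplatin AUC 6; day 1, 21-day cycles.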

[3] = tested on: plasma kynurenine production; settings: cited from earlier work
[4] = group A, mFOLFOX6, individual value (n ≤ 2)
[5] = group C, paclitaxel and carboplatin, individual values (n ≤ 2)
[6] = group D, pemetrexed and platinum agent, individual value (n ≤ 2)
[7] = group G, 5-FU and platinum agent, individual values (n ≤ 2)
[8] = 100 mg twice daily, group B, nab-paclitaxel and gemcitabine, individual value (n ≤ 2)

Molecule: Nc1nc2[nH]cc(CCc3ccc(C(=O)N[C@@H](CCC(=O)O)C(=O)O)cc3)c2c(=O)[nH]1 [pemetrexed, Pemetrexed, reference compound]
- clearance mechanism [1]: cleared by renal excretion

Molecule: placebo plus pembrolizumab: ECHO-301/KEYNOTE-252 control arm: placebo plus the PD-1 inhibitor pembrolizumab
- OS (median) (advanced melanoma): not reached

Molecule: NS(=O)(=O)NCCNc1nonc1C(=NO)Nc1ccc(F)c(Br)c1 [Epacadostat]
- metabolism of tryptophan to kynurenine, whole blood assays (IDO1): effectively inhibits
- percentage decrease in kynurenine levels from baseline to day 15 (IDO1): dose dependent
- clearance mechanism [1]: cleared predominantly by hepatic glucuronidation
- CLss/F [2, 4]: 81.7 L/h
- CLss/F ([2]; group B, nab-paclitaxel and gemcitabine, individual value (n ≤ 2)): 82.6 L/h
- AUC0-τ [2, 5]: 2.44 µM·h
- CLss/F [2, 5]: 70.4 L/h and 93.5 L/h
- t ½ [2, 5]: 2.62 h and 1.07 h
- AUC0-τ [2, 6]: 1.81 µM·h
- CLss/F [2, 6]: 126 L/h
- AUC0-τ [2, 7]: 2.81 µM·h
- CLss/F [2, 7]: 76.8 L/h and 81.3 L/h
- t ½ [2, 7]: 1.30 h
- AUC [2, 8]: 2.76 µM·h
- AUC ([2]; 100 mg twice daily, group C, paclitaxel and carboplatin, individual values (n ≤ 2)): 3.24 µM·h
- half-life [2, 8]: 1.42 h
- AUC [2, 4]: 2.79 µM·h
- AUC [2, 7]: 2.97 µM·h
- Tmax ([2]; group A, mFOLFOX6, N=6): 2.9 h
- Tmax ([2]; group F, gemcitabine and platinum agent, N=7): 2.1 h
- Tmax ([2]; group G, 5-FU and platinum agent, N=8): 3.1 h
- half-life [2, 4]: 1.78 h
- half-life [2, 6]: 1.3 h
- half-life [2, 7]: 1.35 h
- maximally tolerated dose [3]: 600 mg BID
- epacadostat dose required for suppression of plasma kynurenine production ([3]; in combination with pembrolizumab, retrospective analysis): 600 mg BID
